# Bioassay records: PubChem BioAssay, several laboratories
# Hits are enriched below; roughly 9.6% of the tested compounds scored in any of these assays.
# TNAP inh noacc = human TNAP enzyme inhibitors, primary screen, biochemical, luminescent, no phosphate acceptor, uHTS; inhibition, % at 20 µM; 200,000 tested, 0.26% active; purified TNAP, CDP-star luminescence, 30 min; AID 1012, 2008; Alkaline phosphatase, tissue-nonspecific isozyme (Homo sapiens), P05186;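 active = tissue-nonspecific alkaline phosphatase inhibition above about 50% at 20 µM in the single-dose screen, limit read from the data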;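 note: 0% = DMSO negative control and 100% = EDTA positive control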
# Target sequence (P05186 whole entry, looked up): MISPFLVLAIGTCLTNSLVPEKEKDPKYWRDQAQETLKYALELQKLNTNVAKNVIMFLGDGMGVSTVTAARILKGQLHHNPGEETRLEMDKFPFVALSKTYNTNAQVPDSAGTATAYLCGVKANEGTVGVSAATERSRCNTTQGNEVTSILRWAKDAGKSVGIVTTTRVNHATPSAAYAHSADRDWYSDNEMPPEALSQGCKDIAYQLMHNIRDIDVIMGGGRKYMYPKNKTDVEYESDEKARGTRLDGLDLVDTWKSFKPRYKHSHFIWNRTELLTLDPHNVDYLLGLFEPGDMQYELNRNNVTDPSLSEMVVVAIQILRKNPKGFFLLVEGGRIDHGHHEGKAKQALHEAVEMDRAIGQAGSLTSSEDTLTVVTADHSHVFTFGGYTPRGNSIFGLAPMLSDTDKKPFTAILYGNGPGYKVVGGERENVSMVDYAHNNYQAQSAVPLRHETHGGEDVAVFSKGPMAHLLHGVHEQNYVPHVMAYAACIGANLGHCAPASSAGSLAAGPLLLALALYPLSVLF
# TNAP act hi DEA = TNAP activators at high phosphate acceptor level, primary screen, biochemical, luminescence, uHTS; Alkaline phosphatase, tissue-nonspecific isozyme (Homo sapiens), P05186; purified TNAP, CDP-star luminescence, 1 M DEA, 30 min; active compounds read high; 0 = EDTA background, 1 = DMSO-only activity; activation factor at 20 µM; 200,000 tested, under 10 active; AID 1136, 2008;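 active = activation factor at least 2 at 20 µM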
#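 system = human TNAP | amount = enzyme diluted 1/800 final | reagent = 100 µM CDP-star substrate | signal = luminescent substrate turnover signal | dosing = one dose, 20 µM | benchmarks = EDTA negative control, DMSO positive control | measure = activation factor | timing = 30 min reaction, room temperature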
# bCat KO growth = primary screen for growth suppressors in beta-catenin knockout HCT116 cells (colon tumor, human). HCT116 beta-catenin knockout viability, CellTiter-Glo, 60 h; active compounds read low. viability, % at 10 µM. 140,000 tested, 1.5% active. AID 818, 2007;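 active = viability at or under a set limit, the compound median less 4 SD, cut at about 6% in these data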;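 note: 0% = Hyamine 1622 control at 20 µM and 100% = untreated cell control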
# L major viab = Leishmania major promastigote growth inhibition, primary screen; Leishmania major promastigotes, resazurin fluorescence viability; inhibition, % at 10 µM; 200,000 tested, 9% active; in the data active = inhibition above about 50%;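 note: promastigotes grown with compound for 44 hours at 28 °C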
# PTEN del growth = growth suppression of PTEN-null HCT116, primary screen, cell-based, CellTiter-Glo; HCT116 PTEN-null viability, 60 h; active compounds read low; viability, % at 10 µM; 140,000 tested, 1.2% active; AID 827, 2007;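 active = viability at or below a set limit, 4 SD under the median of all tested compounds, cut at about 3.7% in these data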;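 note: PTEN knockout HCT116 line with beta catenin targeted HCT116 as companion control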
# TNAP inh hi DEA = human TNAP enzyme inhibitors, primary screen, biochemical, luminescent, high phosphate acceptor level, uHTS | purified TNAP, CDP-star luminescence, 1 M DEA | inhibition, % at 20 µM | 200,000 tested, 0.03% active | AID 1135, 2008;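 active = over 50% inhibition of tissue-nonspecific alkaline phosphatase at 20 µM in the single-dose screen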;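 note: plate controls were DMSO wells for no effect and EDTA-quenched wells as full inhibition for full effect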
# Numbers without * were called inactive; . = no result shown.
SMILES,TNAP inh noacc,TNAP act hi DEA,bCat KO growth,L major viab,PTEN del growth,TNAP inh hi DEA
CCN(CC)c1ccc(S(=O)(=O)Nc2cc(Cl)ccc2Cl)cc1NC(=S)NC(=O)C1CCCC1,-4.1,1,81.4,56.2*,76.2,-3.8
COc1ccc(OC2C(=O)N(Cc3ccc4c(c3)OCO4)C2c2sccc2C)cc1 (stereo unspecified),-15.9,1.1,76.8,92.0*,66.5,-6.5
O=C1/C(=C/c2ccccc2O)SC(=S)N1Cc1cccnc1,-1.8,0.8,17.1,87.7*,23.1,24.8
Cc1cccnc1Nc1ncnc(N)c1[N+](=O)[O-],-4.6,1,.,-0.1,.,-1.2
CC1(c2ccccc2)CC(C)(C)N(C(=O)C2CCCO2)c2ccccc21 (stereo unspecified),-7.3,1,57.9,87.0*,55.5,-3.7
Cc1cc(-c2csc(N)n2)c(C)n1C,17.4,1,83.0,5.8,94.3,0.0
Cc1ccc(-c2cc(C(=O)N3CCN(c4ncccn4)CC3)c3cc(Br)ccc3n2)o1,-0.7,1,.,43.1,.,-3.2
CCc1ccc(NC(=O)c2c(Cl)nc(C)c(Cl)c2C)cc1,-15.0,1,86.1,-0.5,76.0,-1.1
CCc1ccc(OCC(=O)NCCN(C)C)c(Br)c1,-11.7,1.1,86.5,95.6*,86.1,-5.1
COC(=O)C1=C(C)NC(C)=C(C(=O)OC)C1c1ccc(-c2cccc(Cl)c2Cl)o1,-7.8,1.1,68.2,79.3*,60.7,-5.0
COc1ccc(C(=O)NC(=S)NNC(=O)c2cnccn2)cc1OC,9.4,1,7.1,100.3*,5.8,1.8
COc1ccc(N2CCN(Cc3nc4scc(-c5cccs5)c4c(=O)[nH]3)CC2)cc1,-16.9,1.1,.,-10.2,.,-5.3
Cc1ccc2cc3cc(C(=O)NCCCN4CCCCCC4)oc3nc2c1,-9.3,1,46.4,96.6*,59.1,-0.5
Cc1cccc(N2CCN(CC(=O)NCC3CCCCC3)CC2)c1C,-2.1,1,80.5,16.2,92.7,2.6
c1ccc(CCn2nnnc2C(c2cccnc2)N2CCN(c3ccccc3)CC2)cc1 (stereo unspecified),-1.2,1,66.3,96.7*,75.8,1.8
CCOc1cc(N(CC)CC)ccc1/C=C(/C#N)c1nc2ccccc2[nH]1,30.3,0.7,64.9,79.9*,60.9,27.2
NC1=NC(=O)/C(=C/c2ccccc2OS(=O)(=O)c2ccc3ccccc3c2)S1,-15.2,1,95.9,10.9,102.2,-0.6
CCN(CC)S(=O)(=O)c1ccc2c3c(cccc13)C(=O)N2,-12.2,1,102.5,-0.5,85.8,-4.2
O=C(Nc1ccncc1)C1CCN(S(=O)(=O)c2cccs2)CC1,-3.0,1,.,0.2,.,-4.1
OC(CN1c2ccccc2Sc2ccccc21)Cn1nnc2ccccc21 (stereo unspecified),-2.1,1,7.4,48.2,2.5*,-3.9
CC(C)CNC(=O)COc1cccc(C(=O)NCc2ccccc2)c1,-9.7,1,86.4,52.0*,85.6,1.5
CC(C)(C)c1ccc(OCC(=O)NNC(=S)NC(=O)c2ccccc2[N+](=O)[O-])c(Br)c1,-73.5,0.9,55.5,-3.2,65.6,5.0
CN(C)S(=O)(=O)c1ccc(Cl)c(C(=O)Nc2ccccc2[N+](=O)[O-])c1,-16.5,1,94.5,60.8*,84.4,-4.1
COc1ccc(-c2nn(-c3ccccc3)cc2/C=C/C(=O)OCC(=O)Nc2ccc(C#N)cc2)cc1,-1.8,1,75.0,92.2*,71.1,-0.6
CN(C)S(=O)(=O)c1ccc(Cl)c(NC(=O)CN2CCCCCC2)c1,-8.1,1,.,3.8,.,-0.2
Cn1c(=O)c2nnn(/N=C(\c3ccccc3)C3CC3)c2n(C)c1=O,-5.1,1.1,88.8,76.3*,106.0,-7.4
O=C(CSc1cccc[n+]1[O-])c1cc(Cl)ccc1Cl,-5.8,1,.,99.4*,.,-4.8
O=Cc1ccc(OC(=O)c2cccnc2)cc1,-9.1,1,.,-4.9,.,-1.8
